The target of this assay is Voltage-dependent N-type calcium channel subunit alpha-1B (Homo sapiens, UniProt Q00975). Put plainly: Inhibition of endogenous human CaV2.2 in human SH-SY5Y cells in presence of nifedipine by Calcium 4 dye based calcium influx fluorescence-imaging assay. In kind it is cell-based. The method in brief:
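SH-SY5Y neuroblastoma cells with endogenous Cav2.2, seeded 48 h before assay and loaded with Calcium 4 dye in HEPES buffer pH 7.4 with 0.1% BSA and 10 µM nifedipine (30 min, 37 °C). Compound preincubated 300 s. Channels then opened with 90 mM KCl plus 5 mM CaCl2, fluorescence read 300 s more. 3-fold serial dilutions from 100 µM (1% DMSO). IC50 from concentration–response curves, mean ± SEM, n = 3–5.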

Molecules are shown by their SMILES.

Sequence of Voltage-dependent N-type calcium channel subunit alpha-1B (Q00975 whole entry): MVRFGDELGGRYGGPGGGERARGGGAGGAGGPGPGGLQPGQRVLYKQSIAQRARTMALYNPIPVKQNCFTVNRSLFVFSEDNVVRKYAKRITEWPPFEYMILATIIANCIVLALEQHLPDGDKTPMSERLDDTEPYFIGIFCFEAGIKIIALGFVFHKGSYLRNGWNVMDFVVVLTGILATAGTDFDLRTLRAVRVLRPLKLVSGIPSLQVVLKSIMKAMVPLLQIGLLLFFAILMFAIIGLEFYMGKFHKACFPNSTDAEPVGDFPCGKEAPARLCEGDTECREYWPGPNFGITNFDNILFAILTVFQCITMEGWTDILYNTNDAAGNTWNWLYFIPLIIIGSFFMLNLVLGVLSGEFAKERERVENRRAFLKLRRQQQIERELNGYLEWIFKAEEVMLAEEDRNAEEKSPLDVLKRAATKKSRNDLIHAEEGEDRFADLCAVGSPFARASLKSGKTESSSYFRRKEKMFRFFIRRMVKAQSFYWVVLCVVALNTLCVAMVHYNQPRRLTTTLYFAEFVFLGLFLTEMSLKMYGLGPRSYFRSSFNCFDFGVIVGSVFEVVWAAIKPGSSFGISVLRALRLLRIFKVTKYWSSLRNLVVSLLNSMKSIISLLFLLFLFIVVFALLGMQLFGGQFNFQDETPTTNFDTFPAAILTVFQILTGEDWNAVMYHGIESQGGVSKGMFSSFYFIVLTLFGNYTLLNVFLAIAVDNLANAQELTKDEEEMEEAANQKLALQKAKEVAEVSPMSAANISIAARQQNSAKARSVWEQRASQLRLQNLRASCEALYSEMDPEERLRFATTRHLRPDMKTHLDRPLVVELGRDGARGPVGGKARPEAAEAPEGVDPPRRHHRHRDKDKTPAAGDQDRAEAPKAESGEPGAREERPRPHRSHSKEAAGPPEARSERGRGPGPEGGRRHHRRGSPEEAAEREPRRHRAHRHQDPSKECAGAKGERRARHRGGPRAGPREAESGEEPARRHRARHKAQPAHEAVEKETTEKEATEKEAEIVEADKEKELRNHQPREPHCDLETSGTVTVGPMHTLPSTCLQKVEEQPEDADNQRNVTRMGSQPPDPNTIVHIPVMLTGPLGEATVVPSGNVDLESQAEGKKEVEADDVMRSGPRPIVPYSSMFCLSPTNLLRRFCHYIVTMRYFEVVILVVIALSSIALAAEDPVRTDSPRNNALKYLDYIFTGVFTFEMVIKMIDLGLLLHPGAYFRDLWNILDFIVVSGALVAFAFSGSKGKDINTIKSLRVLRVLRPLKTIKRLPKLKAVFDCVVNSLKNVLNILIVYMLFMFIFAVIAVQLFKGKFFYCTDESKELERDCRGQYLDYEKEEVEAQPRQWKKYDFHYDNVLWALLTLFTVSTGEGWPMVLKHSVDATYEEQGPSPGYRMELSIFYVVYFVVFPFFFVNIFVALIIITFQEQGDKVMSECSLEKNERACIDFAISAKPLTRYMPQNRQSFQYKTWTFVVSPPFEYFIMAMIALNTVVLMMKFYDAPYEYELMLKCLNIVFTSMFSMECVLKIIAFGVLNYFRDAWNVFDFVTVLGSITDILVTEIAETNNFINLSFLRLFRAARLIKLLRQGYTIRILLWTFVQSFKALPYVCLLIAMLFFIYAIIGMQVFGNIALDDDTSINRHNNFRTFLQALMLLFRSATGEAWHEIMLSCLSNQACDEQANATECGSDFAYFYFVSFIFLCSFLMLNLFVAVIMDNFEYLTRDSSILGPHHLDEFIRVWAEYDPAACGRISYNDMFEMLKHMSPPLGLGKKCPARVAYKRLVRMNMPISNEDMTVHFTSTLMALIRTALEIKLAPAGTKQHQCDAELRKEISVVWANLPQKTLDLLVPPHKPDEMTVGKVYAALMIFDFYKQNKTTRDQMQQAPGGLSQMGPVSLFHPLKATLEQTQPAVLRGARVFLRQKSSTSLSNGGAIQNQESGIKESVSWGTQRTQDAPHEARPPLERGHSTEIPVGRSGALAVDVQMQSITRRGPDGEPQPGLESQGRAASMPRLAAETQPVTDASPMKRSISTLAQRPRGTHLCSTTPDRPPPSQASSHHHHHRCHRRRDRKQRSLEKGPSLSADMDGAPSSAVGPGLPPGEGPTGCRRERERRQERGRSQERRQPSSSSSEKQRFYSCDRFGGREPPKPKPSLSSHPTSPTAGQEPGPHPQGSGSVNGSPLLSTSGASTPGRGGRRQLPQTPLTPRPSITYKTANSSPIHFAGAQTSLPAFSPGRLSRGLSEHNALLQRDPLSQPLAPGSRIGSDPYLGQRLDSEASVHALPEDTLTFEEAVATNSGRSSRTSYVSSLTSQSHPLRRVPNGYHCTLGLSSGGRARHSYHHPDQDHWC

A word on the IC50: it is the concentration needed to halve the response being measured. Consider `CN(C)CCC=C1c2ccccc2CCc2ccccc21` [AMITRIPTYLINE], for which the IC50 was determined as 12 µM.
As to `Clc1ccc2c(c1)C(N1CCNCC1)=Nc1ccccc1O2` [AMOXAPINE], the IC50 worked out at 27 µM.
For `CN(C)CCCN1c2ccccc2CCc2ccc(Cl)cc21` [CLOMIPRAMINE], the IC50 turned out to be 9 µM.
The value for `CN(C)CCC=C1c2ccccc2C=Cc2ccccc21` [CYCLOBENZAPRINE] was 10 µM.
The value for `CNCCCN1c2ccccc2CCc2ccccc21` [DESIPRAMINE] was 11 µM; that for `CN(C)CC/C=C1\c2ccccc2COc2ccccc21` [E-DOXEPIN] was 18 µM.
On to `CN(C)CCCN1c2ccccc2CCc2ccccc21` [IMIPRAMINE], for which the 50% inhibitory concentration (IC50) worked out at 22 µM.
To `CNCCCC12CCC(c3ccccc31)c1ccccc12` [MAPROTILINE] belongs 10 µM; to `CNCCC=C1c2ccccc2CCc2ccccc21` [NORTRIPTYLINE], 10 µM; to `OCCN1CCN(CCCN2c3ccccc3C=Cc3ccccc32)CC1` [OPIPRAMOL], 24 µM.
`CC(CN1c2ccccc2Sc2ccccc21)N(C)C` (stereo not drawn) [PROMETHAZINE]: the IC50 was determined as 18 µM.
To `CNCCCC1c2ccccc2C=Cc2ccccc21` [PROTRIPTYLINE] belongs 14 µM; to `CC(CN(C)C)CN1c2ccccc2CCc2ccccc21` (stereo not drawn) [TRIMIPRAMINE], 11 µM.

The record behind these values is ChEMBL document CHEMBL5104104, “Inhibition of N-type calcium ion channels by tricyclic antidepressants - experimental and theoretical justification for their use for neuropathic pain” (RSC Med Chem, 2022).
